{
  "source": "ChEMBL document CHEMBL3045963",
  "about": "“Synthesis of nalidixic acid based hydrazones as novel pesticides” (2010)",
  "data": [
    {"system": "Callosobruchus maculatus", "experiment": "Insecticidal activity against adult Callosobruchus maculatus assessed as mortality at 0.1% at 27 +/-1 degC after 24 hr by contact based film residue method", "assay_type": "functional", "details": "not given", "procedure,_shortened": "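Lab-reared adults, 2-5 days old, exposed to a dry film: 1 mL of 0.1% compound solution in dichloromethane is swirled in a 90 mm Petri plate and dried 3-5 min. Ten adults per plate are held at 27 ± 1 °C and 70% RH. Mortality is scored at 24 h, with no response to touch counted as dead. Triplicates, solvent control, malathion reference.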", "units": {"mortality": "%"}, "values": [
      {"molecule": "CCn1cc(C(=O)N/N=C/c2cccc3ccccc23)c(=O)c2ccc(C)nc21", "mortality": 0},
      {"molecule": "CCn1cc(C(=O)N/N=C/c2ccc3ccccc3c2)c(=O)c2ccc(C)nc21", "mortality": 0},
      {"molecule": "CCn1cc(C(=O)N/N=C/c2c3ccccc3cc3ccccc23)c(=O)c2ccc(C)nc21", "mortality": 10},
      {"molecule": "CCn1cc(C(=O)NN=C2CCCCC2)c(=O)c2ccc(C)nc21", "mortality": 0},
      {"molecule": "CCn1cc(C(=O)NN=C2C3CC4CC(C3)CC2C4)c(=O)c2ccc(C)nc21", "mortality": 0},
      {"molecule": "C/C=C/C=N/NC(=O)c1cn(CC)c2nc(C)ccc2c1=O", "mortality": 0},
      {"molecule": "CCn1cc(C(=O)N/N=C/c2ccc(OC)cc2)c(=O)c2ccc(C)nc21", "mortality": 70},
      {"molecule": "CCn1cc(C(=O)N/N=C/c2ccccc2C)c(=O)c2ccc(C)nc21", "mortality": 10}
    ]},
    {"system": "Tribolium castaneum", "experiment": "Insecticidal activity against adult Tribolium castaneum (red flour beetle) in compound pre-treated green gram grains assessed as mortality at 20 mg/kg after 48 hr by feeding based residue method", "assay_type": "functional", "details": "in Vigna radiata", "procedure,_shortened": "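Green gram grains are treated with compound in dichloromethane (0.6 mg in 5 mL) at 20 mg active ingredient per kg grain (0.002%). Ten adults are released onto 10 g of treated grain in a plastic box. Mortality is recorded after 48 h. Triplicate, solvent-treated control.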", "units": {"mortality at 20 mg/kg": "%"}, "values": [
      {"molecule": "CCn1cc(C(=O)N/N=C/c2ccc3ccccc3c2)c(=O)c2ccc(C)nc21", "mortality at 20 mg/kg": 10},
      {"molecule": "CCn1cc(C(=O)N/N=C/c2c3ccccc3cc3ccccc23)c(=O)c2ccc(C)nc21", "mortality at 20 mg/kg": 15},
      {"molecule": "CCn1cc(C(=O)NN=C2CCCCC2)c(=O)c2ccc(C)nc21", "mortality at 20 mg/kg": 15},
      {"molecule": "CCn1cc(C(=O)NN=C2C3CC4CC(C3)CC2C4)c(=O)c2ccc(C)nc21", "mortality at 20 mg/kg": 10},
      {"molecule": "CCn1cc(C(=O)N/N=C/c2ccc(OC)cc2)c(=O)c2ccc(C)nc21", "mortality at 20 mg/kg": 30}
    ]},
    {"system": "Macrophomina phaseolina", "experiment": "Fungicidal activity against Rhizoctonia bataticola by poisoned food technique", "assay_type": "functional", "details": "read-out: ED50 (the source's name)", "units": {"EC50": "µg/mL"}, "values": [
      {"molecule": "CCn1cc(C(=O)N/N=C/c2cccc3ccccc23)c(=O)c2ccc(C)nc21", "EC50": 316},
      {"molecule": "CCn1cc(C(=O)N/N=C/c2ccc3ccccc3c2)c(=O)c2ccc(C)nc21", "EC50": 256},
      {"molecule": "CCn1cc(C(=O)N/N=C/c2c3ccccc3cc3ccccc23)c(=O)c2ccc(C)nc21", "EC50": 390},
      {"molecule": "CCn1cc(C(=O)NN=C2CCCCC2)c(=O)c2ccc(C)nc21", "EC50": 188},
      {"molecule": "CCn1cc(C(=O)NN=C2C3CC4CC(C3)CC2C4)c(=O)c2ccc(C)nc21", "EC50": 638},
      {"molecule": "C/C=C/C=N/NC(=O)c1cn(CC)c2nc(C)ccc2c1=O", "EC50": 324},
      {"molecule": "CCn1cc(C(=O)N/N=C/c2ccc(OC)cc2)c(=O)c2ccc(C)nc21", "EC50": 301},
      {"molecule": "CCn1cc(C(=O)N/N=C/c2ccccc2C)c(=O)c2ccc(C)nc21", "EC50": 533}
    ]},
    {"system": "Rhizoctonia solani", "experiment": "Fungicidal activity against Rhizoctonia solani by poisoned food technique", "assay_type": "functional", "details": "read-out: ED50 (the source's name)", "units": {"EC50": "µg/mL"}, "values": [
      {"molecule": "CCn1cc(C(=O)N/N=C/c2cccc3ccccc23)c(=O)c2ccc(C)nc21", "EC50": 226},
      {"molecule": "CCn1cc(C(=O)N/N=C/c2ccc3ccccc3c2)c(=O)c2ccc(C)nc21", "EC50": 192},
      {"molecule": "CCn1cc(C(=O)N/N=C/c2c3ccccc3cc3ccccc23)c(=O)c2ccc(C)nc21", "EC50": 374},
      {"molecule": "CCn1cc(C(=O)NN=C2CCCCC2)c(=O)c2ccc(C)nc21", "EC50": 166},
      {"molecule": "CCn1cc(C(=O)NN=C2C3CC4CC(C3)CC2C4)c(=O)c2ccc(C)nc21", "EC50": 405},
      {"molecule": "C/C=C/C=N/NC(=O)c1cn(CC)c2nc(C)ccc2c1=O", "EC50": 248},
      {"molecule": "CCn1cc(C(=O)N/N=C/c2ccc(OC)cc2)c(=O)c2ccc(C)nc21", "EC50": 238},
      {"molecule": "CCn1cc(C(=O)N/N=C/c2ccccc2C)c(=O)c2ccc(C)nc21", "EC50": 408}
    ]},
    {"system": "Fusarium oxysporum", "experiment": "Fungicidal activity against Fusarium oxysporum by poisoned food technique", "assay_type": "functional", "details": "read-out: ED50 (the source's name)", "units": {"EC50": "µg/mL"}, "values": [
      {"molecule": "CCn1cc(C(=O)N/N=C/c2cccc3ccccc23)c(=O)c2ccc(C)nc21", "EC50": 134},
      {"molecule": "CCn1cc(C(=O)N/N=C/c2ccc3ccccc3c2)c(=O)c2ccc(C)nc21", "EC50": 89.5},
      {"molecule": "CCn1cc(C(=O)N/N=C/c2c3ccccc3cc3ccccc23)c(=O)c2ccc(C)nc21", "EC50": 222},
      {"molecule": "CCn1cc(C(=O)NN=C2CCCCC2)c(=O)c2ccc(C)nc21", "EC50": 62.6},
      {"molecule": "CCn1cc(C(=O)NN=C2C3CC4CC(C3)CC2C4)c(=O)c2ccc(C)nc21", "EC50": 258},
      {"molecule": "C/C=C/C=N/NC(=O)c1cn(CC)c2nc(C)ccc2c1=O", "EC50": 95.4},
      {"molecule": "CCn1cc(C(=O)N/N=C/c2ccc(OC)cc2)c(=O)c2ccc(C)nc21", "EC50": 152},
      {"molecule": "CCn1cc(C(=O)N/N=C/c2ccccc2C)c(=O)c2ccc(C)nc21", "EC50": 129}
    ]},
    {"system": "Spodoptera litura", "experiment": "Insecticidal activity against third-instar larval stage of Spodoptera litura assessed as mortality at 0.1% applied topically on the ventral side of the larvae measured after 24 hr by contact method", "assay_type": "functional", "details": "not given", "procedure,_shortened": "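Field-collected larvae are reared in the lab at 27 ± 1 °C and 70% RH. Two microliters of a 0.1% dichloromethane solution is applied to the ventral side. Ten treated larvae are kept per glass bottle and fed fresh castor leaves. Mortality is recorded at 24 h. Triplicate, solvent control.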", "units": {"mortality": "%"}, "values": [
      {"molecule": "CCn1cc(C(=O)N/N=C/c2cccc3ccccc23)c(=O)c2ccc(C)nc21", "mortality": 10},
      {"molecule": "CCn1cc(C(=O)N/N=C/c2ccc3ccccc3c2)c(=O)c2ccc(C)nc21", "mortality": 10},
      {"molecule": "CCn1cc(C(=O)N/N=C/c2c3ccccc3cc3ccccc23)c(=O)c2ccc(C)nc21", "mortality": 10},
      {"molecule": "CCn1cc(C(=O)NN=C2C3CC4CC(C3)CC2C4)c(=O)c2ccc(C)nc21", "mortality": 10}
    ]},
    {"system": "Alternaria porri", "experiment": "Fungicidal activity against Alternaria porri by poisoned food technique", "assay_type": "functional", "details": "read-out: ED50 (the source's name)", "units": {"EC50": "µg/mL"}, "values": [
      {"molecule": "CCn1cc(C(=O)N/N=C/c2cccc3ccccc23)c(=O)c2ccc(C)nc21", "EC50": 115},
      {"molecule": "CCn1cc(C(=O)N/N=C/c2ccc3ccccc3c2)c(=O)c2ccc(C)nc21", "EC50": 75.6},
      {"molecule": "CCn1cc(C(=O)N/N=C/c2c3ccccc3cc3ccccc23)c(=O)c2ccc(C)nc21", "EC50": 151},
      {"molecule": "CCn1cc(C(=O)NN=C2CCCCC2)c(=O)c2ccc(C)nc21", "EC50": 34.2},
      {"molecule": "CCn1cc(C(=O)NN=C2C3CC4CC(C3)CC2C4)c(=O)c2ccc(C)nc21", "EC50": 133},
      {"molecule": "C/C=C/C=N/NC(=O)c1cn(CC)c2nc(C)ccc2c1=O", "EC50": 89.8},
      {"molecule": "CCn1cc(C(=O)N/N=C/c2ccc(OC)cc2)c(=O)c2ccc(C)nc21", "EC50": 121},
      {"molecule": "CCn1cc(C(=O)N/N=C/c2ccccc2C)c(=O)c2ccc(C)nc21", "EC50": 109}
    ]},
    {"system": "Athelia rolfsii", "experiment": "Fungicidal activity against Athelia rolfsii by poisoned food technique", "assay_type": "functional", "details": "Agroathelia rolfsii; read-out: ED50 (the source's name)", "units": {"EC50": "µg/mL"}, "values": [
      {"molecule": "CCn1cc(C(=O)N/N=C/c2cccc3ccccc23)c(=O)c2ccc(C)nc21", "EC50": 259},
      {"molecule": "CCn1cc(C(=O)N/N=C/c2ccc3ccccc3c2)c(=O)c2ccc(C)nc21", "EC50": 202},
      {"molecule": "CCn1cc(C(=O)N/N=C/c2c3ccccc3cc3ccccc23)c(=O)c2ccc(C)nc21", "EC50": 429},
      {"molecule": "CCn1cc(C(=O)NN=C2CCCCC2)c(=O)c2ccc(C)nc21", "EC50": 177},
      {"molecule": "CCn1cc(C(=O)NN=C2C3CC4CC(C3)CC2C4)c(=O)c2ccc(C)nc21", "EC50": 524},
      {"molecule": "C/C=C/C=N/NC(=O)c1cn(CC)c2nc(C)ccc2c1=O", "EC50": 204},
      {"molecule": "CCn1cc(C(=O)N/N=C/c2ccc(OC)cc2)c(=O)c2ccc(C)nc21", "EC50": 320},
      {"molecule": "CCn1cc(C(=O)N/N=C/c2ccccc2C)c(=O)c2ccc(C)nc21", "EC50": 346}
    ]},
    {"system": "Spodoptera litura", "experiment": "Insecticidal activity against third-instar larval stage of prestarved Spodoptera litura in castor leaf assessed as mortality at 0.1% treated for 2 secs before larval infestation measured after 24 hr by feeding method", "assay_type": "functional", "details": "not given", "procedure,_shortened": "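Castor leaf is dipped 2 s in 0.1% compound solution, air-dried, and placed on moist filter paper in 9 cm Petri plates. Larvae starved 4 h beforehand are released singly, one per plate. Thirty replicates per treatment, solvent control. Mortality is scored after 24 h.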", "units": {"mortality": "%"}, "values": [
      {"molecule": "CCn1cc(C(=O)N/N=C/c2cccc3ccccc23)c(=O)c2ccc(C)nc21", "mortality": 90},
      {"molecule": "CCn1cc(C(=O)N/N=C/c2ccc3ccccc3c2)c(=O)c2ccc(C)nc21", "mortality": 70},
      {"molecule": "CCn1cc(C(=O)N/N=C/c2c3ccccc3cc3ccccc23)c(=O)c2ccc(C)nc21", "mortality": 20},
      {"molecule": "CCn1cc(C(=O)NN=C2CCCCC2)c(=O)c2ccc(C)nc21", "mortality": 70},
      {"molecule": "CCn1cc(C(=O)NN=C2C3CC4CC(C3)CC2C4)c(=O)c2ccc(C)nc21", "mortality": 50},
      {"molecule": "C/C=C/C=N/NC(=O)c1cn(CC)c2nc(C)ccc2c1=O", "mortality": 60},
      {"molecule": "CCn1cc(C(=O)N/N=C/c2ccc(OC)cc2)c(=O)c2ccc(C)nc21", "mortality": 70},
      {"molecule": "CCn1cc(C(=O)N/N=C/c2ccccc2C)c(=O)c2ccc(C)nc21", "mortality": 0}
    ]}
  ]
}
